# Hits are enriched below; roughly 1.4% of the tested compounds scored in any of these assays.
# IDE inh: cellular human IDE inhibition. HEK cells, FAbetaB cleavage, fluorescence polarization. 320,000 compounds, 0.41% hits. inhibition, % at 5.59 µM. P14735;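 active means percent inhibition above the average of all tested compounds plus 3 SD, set per screening campaign, cut at about 16% in these data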;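 further: IDE supplied by intact live HEK cells; FP after avidin binding of uncleaved biotin substrate so inhibition keeps polarization high; 0% = DMSO wells and 100% = 60 µM reference IDE inhibitor Ii1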
# CSN inh: inhibitors of human CSN-mediated cullin deneddylation. Q92905. Purified CSN, SCF-Nedd8-OG deneddylation, fluorescence polarization. inhibition, % at 12.5 µM. 360,000 compounds, 0.38% hits;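 active means pattern-corrected inhibition above about 35%, with an unprinted fluorescence ratio check between 0.5 and 1.5, limit read from the data, passing the limit was not always enough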;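 further: 0% = enzyme with substrate and 100% = substrate without enzyme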
# Target sequence (Q92905 whole entry, looked up, one chain of several): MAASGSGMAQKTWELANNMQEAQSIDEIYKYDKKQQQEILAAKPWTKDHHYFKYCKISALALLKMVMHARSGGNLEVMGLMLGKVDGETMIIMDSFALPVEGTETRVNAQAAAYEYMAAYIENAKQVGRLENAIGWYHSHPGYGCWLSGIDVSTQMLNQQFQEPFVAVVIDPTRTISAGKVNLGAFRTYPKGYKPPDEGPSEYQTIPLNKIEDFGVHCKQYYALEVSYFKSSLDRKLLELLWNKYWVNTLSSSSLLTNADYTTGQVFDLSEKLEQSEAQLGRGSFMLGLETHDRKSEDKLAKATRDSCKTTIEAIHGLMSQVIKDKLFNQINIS
#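 Assay system: Purified human Csn5 enzyme expressed in HEK293T cells | Amount: Enzyme 0.24 nM | Measured by: Fluorescence polarization readout | Medium: Tris/NaCl/DTT buffer, pH 7.5 | Compound dosing: One concentration, 12.5 µM, 0.25% DMSO | Times: 90 min incubation of compound, enzyme and substrate at room temperature | Control set: no-enzyme wells high, enzyme-with-substrate wells low | Read-out: % inhibition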
# IDE cell activ: activators of human insulin-degrading enzyme in cells | P14735 | HEK cells, FAbeta-B cleavage, fluorescence polarization; 0% vehicle, 100% cell-free pure enzyme wells | activation, % at 5.96 µM | 340,000 compounds, 0.073% hits | AID 493087;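 active means activation above the mean of all tested compounds plus 3 SD, set per screening campaign, cut at about 17% in these data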
# HNF4A DNA FP: change in binding of human HNF4 alpha to DNA. HNF4a-FITC DNA binding, fluorescence polarization, 1 h. AID 1224865. P41235. 360,000 compounds, 0.3% hits. activity change, % at 10 µM; in the data active means activity change above about 30%, passing the limit was not always enough
# TPT1 inh: blocks Candida albicans tRNA 2'-phosphotransferase | 300,000 compounds, 0.81% hits | recombinant caTPT1, FP RNA substrate dephosphorylation | inhibition, % at 5 µM;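 active means inhibition above the mean of all tested compounds plus 3 SD, set per screening campaign, cut at about 24% in these data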;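 further: plate controls were DMSO alone for no effect and ferristatin control at 100 nM for full effect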
# TPT1 inh confirm: confirmation of Candida albicans TPT1 inhibitors. shares compounds with TPT1 inh. recombinant caTPT1, fluorescence polarization, RNase T1 coupled. inhibition, % at 5 µM. 2,400 compounds, 74% hits;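 active means inhibition above the primary screen limit, the mean inhibition of all tested compounds plus 3 SD, cut at about 25% in these data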
# RNase T1 counter: blocks Aspergillus oryzae RNase T1, a TPT1 counter-screen. shares compounds with TPT1 inh. RNase T1 cleavage, fluorescence polarization, 1536-well. inhibition, % at 5 µM. 2,400 compounds, 83% hits. AID 2153;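 active means inhibition above the solvent-only control well mean plus 3 SD, limit set per screening run, cut at about 23% in these data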;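 further: plate controls were DMSO wells with enzyme for no effect and wells without RNase T1 for full effect; inhibitors block cleavage so intact labeled substrate keeps polarization high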
# Target sequence (P00651 whole entry, looked up): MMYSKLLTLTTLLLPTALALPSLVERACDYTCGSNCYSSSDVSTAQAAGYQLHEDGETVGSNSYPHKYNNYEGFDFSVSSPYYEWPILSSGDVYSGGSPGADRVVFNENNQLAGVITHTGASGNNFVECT
# Active calls of the source: *; nt = not tested or not shown.
SMILES,IDE inh,CSN inh,IDE cell activ,HNF4A DNA FP,TPT1 inh,TPT1 inh confirm,RNase T1 counter
CC(C)(C)NC(=O)C1N(c2cccnc2)C(=O)C2C(C(=O)Nc3ccccc3F)C3(C)C=CC21O3 (stereo not drawn),4.0,-3.3,0.5,4.9,73.0*,7.3,10.5
OCC1CSC(=S)N1Cc1ccccc1 (stereo not drawn),nt,-5.9,nt,1.4,nt,nt,nt
O=C(COc1ccc(Cl)cc1Cl)NN1C(=O)/C(=C\c2ccc(Cl)cc2)SC1=S,-0.1,0.6,-3.5,-2.1,0.8,nt,nt
Cc1[nH]c2ccccc2c1C(=O)CSC(=S)N(C)C1CCCCC1,-1.8,3.0,0.0,-1.3,128.2*,12.0,14.0
COCc1cn(CC(=O)c2sc(NC(=O)C(C)(C)C)nc2C)nn1,nt,2.8,nt,0.0,nt,nt,nt
O=C1Nc2ccccc2N=C(c2ccc3c(c2)OCO3)C1N(C(=O)c1ccc2ccccc2c1)C1CC1 (stereo not drawn),nt,-1.1,nt,1.1,nt,nt,nt
O=[N+]([O-])c1ccc(Cl)c(-c2ccc(/C=N/n3cnnc3)o2)c1,2.3,3.0,4.6,-2.4,-0.8,nt,nt
CCN(CC)C(=O)C1=C(C)N(Cc2ccc(F)cc2)C(=O)C(CC(=O)NCC2CCCCC2)C1 (stereo not drawn),nt,8.0,nt,-0.4,nt,nt,nt
CCN(CC)c1ccc(/C=N/N2C(=O)c3ccccc3C2=O)c(O)c1,2.6,2.4,-0.2,1.1,45.4*,9.9,12.4
CCOC(=O)c1c(CC(C)C)csc1/N=C/C1C(=O)CC(C)(C)CC1=O,-1.2,36.5*,-4.9,-2.9,61.5*,11.9,15.5
CCOC(=O)N1CCc2c(sc3c2C(=O)NC(c2ccccc2)N3)C1 (stereo not drawn),1.8,5.1,2.7,5.9,1.1,nt,nt
CN[C@H]1C[C@@H](c2ccccc2)N(C(C)=O)C[C@H]1CO,nt,2.0,nt,-1.3,nt,nt,nt
CSc1ccc(CN2CCN(C(=O)CC(C)C)CC2)cc1,7.0,1.1,1.2,-3.5,25.9*,7.0,12.2
N#Cc1c(-c2ccccc2)nc(SCC(=O)N(c2ccccc2)c2ccccc2)[nH]c1=O,-4.9,3.5,-3.3,3.9,33.6*,10.9,18.4
CC1(C(=O)NCc2ccco2)Cc2c(-c3cccc(C(N)=O)c3)ccnc2O1 (stereo not drawn),nt,-0.8,nt,-4.8,nt,nt,nt
Cc1cc(NC(=O)c2cc(-c3ccccn3)nc3c(Cl)cccc23)no1,3.5,1.9,5.2,-1.7,-1.3,nt,nt
CCOC(=O)CCSc1nc(C)cc(C(F)(F)F)c1C#N,-1.6,37.9*,-3.5,27.9,24.8*,32.7*,43.9*
CCN(CC)C(=O)CSc1nc(-c2ccccc2)ccc1C#N,12.1,0.2,2.3,4.4,1.6,nt,nt
CCOC(=O)[C@]12CCC=C1N(CCC1=CCCCC1)C(=O)[C@H](CC(=O)NCCCCc1ccccc1)C2,nt,-6.3,nt,3.4,nt,nt,nt
COc1ccc(-c2ccc3c(N)c(C(=O)c4cccc(OC)c4)sc3n2)cc1,12.7,3.9,-9.6,13.0,63.5*,63.3*,74.2*
Cc1ccc(Oc2cc([N+](=O)[O-])cc3c2C(=O)Nc2ccccc2O3)cc1,-0.6,34.1,5.6,4.4,24.5*,35.9*,45.9*
C/C(=N\Nc1ccc([N+](=O)[O-])cc1)c1ccc(N2CCOCC2)cc1,-3.5,1.8,2.0,11.3,31.1*,45.7*,52.5*
O=C(N/N=C/c1cccc2ccccc12)c1cc2ccccc2o1,nt,-3.4,4.7,1.9,nt,nt,nt
O=C1c2ccc(Cl)cc2S(=O)(=O)c2cccc(C(=O)N3CCN(c4ncc(Br)cn4)CC3)c21,-4.2,0.0,-1.3,2.5,nt,nt,nt
COc1cccc(/C=C/C(=O)c2c(O)cc(C)oc2=O)c1O,7.7,3.9,3.2,-2.1,32.6*,2.1,6.8
COc1ccc(CC(=O)N2CCN(c3ccccc3OC)CC2)cc1OC,-1.9,1.9,0.3,0.6,-3.2,nt,nt

# Compound activity as filed in PubChem BioAssay.
